RORA act: activators of human nuclear receptor RORA; P35398; CHO-K1 Gal4-RORA LBD luciferase reporter, luminescence; percent increase over mock-subtracted basal signal; activation, % at 10 µM; hit rate 1.5% among 65,000; AID 560;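 active = activation above the mean of all tested compounds plus 3 SD, cut at about 49% in these data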
SF1 activator: SF-1 (human) activation. AID 522. activation, % at 10 µM. hit rate 1.9% among 65,000. CHO-K1 Gal4-SF-1 LBD luciferase reporter; % increase over DMSO SF-1-specific signal. Q13285;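 active = activation above the mean activation of all tested compounds plus 3 SD, cut at about 50% in these data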
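Material: Transient Gal4-SF-1 LBD reporter, CHO-K1 | Input: 4,000 cells/well | Dosing: One dose, 10 µM compound, 1% DMSO | Incubation: 20 h compound treatment, 37 °C | Detection: SteadyLite luciferase luminescence | Evaluation: Percent activation relative to DMSO median and mock-transfected background | Benchmarks: DMSO-treated SF-1-transfected cells as negative, DMSO-treated mock-transfected cells lacking SF-1 as background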
HePTP inh: blocks human HePTP tyrosine phosphatase; P35236; recombinant HePTP phosphatase activity, OD absorbance; hit rate 0.64% among 110,000; inhibition, % at 20 µM; in the data active = inhibition above about 50%; inconclusive = no clear call, values can overlap the other calls
M1 antagonist: M1 muscarinic receptor (rat) antagonism; P08482; CHO-M1 cells, Fluo-4 calcium, ACh EC80 antagonist mode; hits give low values; B-score at 10 µM; hit rate 3.4% among 64,000;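 active = calcium fluorescence response, raw or row-and-column corrected B-score, differing from the plate sample mean either way at a set confidence level, mostly lower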
M1 ag: M1 muscarinic receptor agonism; CHO-M1 cells, Fluo-4 calcium fluorescence, agonist mode; hits give high values; B-score at 10 µM; hit rate 3% among 64,000; AID 626;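 active = fluorescence rise, raw or as B-score row- and column-corrected plate score, outside the 99.7% band of its plate's samples, either direction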
D1 mod: D1 dopamine receptor (human) allosteric modulation; AID 641; HEK293 D1, CRE-luciferase, dopamine EC30 potentiation; actives deviate in either direction; P21728; hit rate 5.9% among 58,000; B-score at 10 µM;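 active = luminescence count or its row- and column-corrected plate score outside the 99.7% band of the plate's sample wells, on either side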
M1 agonist conf: rat M1 muscarinic agonism, confirmation; shares compounds with M1 ag; fluorescence change (max-min) at 10 µM; CHO-M1 cells, Fluo-4 calcium fluorescence, agonist mode; actives lie on both sides; AID 1488; hit rate 19% among 1,700;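 active = fluorescence change differs from the solvent-only DMSO control mean at a set confidence level in both duplicate runs; inconclusive = differs from solvent-only control mean in just one of two runs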;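 also: an EC20 dose of acetylcholine follows compound addition during the same imaging run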
M4 ag counter: activates rat M4 receptor in counter-screen for M1 agonists. shares compounds with M1 ag. CHO M4/Gqi5 cells, Fluo-4 calcium fluorescence, agonist mode; actives lie on both sides. fluorescence change (max-min) at 10 µM. hit rate 9% among 1,700;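 active = fluorescence change differing from the plate's solvent-only control wells at 99.7% confidence in both duplicates, whether higher or lower; inconclusive = differs from solvent controls in only one of two duplicates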
Target sequence (P08485 whole entry, looked up): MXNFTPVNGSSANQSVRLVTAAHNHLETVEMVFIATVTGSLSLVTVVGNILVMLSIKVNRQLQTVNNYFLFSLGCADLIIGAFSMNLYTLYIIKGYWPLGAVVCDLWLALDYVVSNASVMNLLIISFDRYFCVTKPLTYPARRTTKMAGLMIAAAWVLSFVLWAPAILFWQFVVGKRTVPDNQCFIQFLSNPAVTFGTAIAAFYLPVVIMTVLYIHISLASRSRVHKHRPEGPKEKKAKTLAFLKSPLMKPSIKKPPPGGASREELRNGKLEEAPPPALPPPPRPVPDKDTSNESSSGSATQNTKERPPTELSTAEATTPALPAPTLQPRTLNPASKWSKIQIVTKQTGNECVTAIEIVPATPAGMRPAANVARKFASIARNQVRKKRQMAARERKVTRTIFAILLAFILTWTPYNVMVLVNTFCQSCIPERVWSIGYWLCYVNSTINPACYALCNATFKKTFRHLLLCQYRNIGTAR
Numbers stand for hits; 0 = inactive; ? = inconclusive; - = no result shown. In the library only some 8.2% were active in any assay of this set; here they are far more common.

SMILES	RORA act	SF1 activator	HePTP inh	M1 antagonist	M1 ag	D1 mod	M1 agonist conf	M4 ag counter
O=C(Nc1ncc(Cc2ccc(F)cc2)s1)C1CCCCC1	-	-	0	-	-	-	-	-
Nc1nnc(Cc2ccc(Cl)cc2)s1	0	0	0	0	0	0	-	-
CCO/C(C)=N/n1c2nc3ccccc3nc2c2c(=O)n(C3CCCC3)c(C)nc21	0	0	0	0	9.4	0	?	0
O=C(CSc1ncn[nH]1)NC1CC2CCC1C2 (stereo not drawn)	0	0	0	0	0	-	-	-
Nc1ncc2c(n1)CC(c1ccccc1)CC2=O (stereo not drawn)	-	-	0	-	-	-	-	-
CCCCn1c(SCC(=O)OCC)nc2c1c(=O)[nH]c(=O)n2C	0	0	0	0	0	0	-	-
COc1ccc2[nH]c(=O)c(CN(CC3CCCO3)C(=O)Nc3ccccc3OC)cc2c1 (stereo not drawn)	0	0	0	0	6.43	-	0	0
C=C(C)c1cccc(C(C)(C)NC(=O)N2CCc3ccccc32)c1	-	-	0	-	-	-	-	-
O=C1NC(=S)N/C1=C/c1ccc2c(c1)OCO2	-	-	0	-	-	-	-	-
O=C(NCc1ccccn1)C(=O)Nc1ccc(Cl)c(C(F)(F)F)c1	-	-	0	-	-	-	-	-
COc1ccc2[nH]c(=O)c(CN(Cc3cccnc3)C(=O)Nc3ccccc3)cc2c1	0	0	0	0	3.51	-	-27.9	?
CCOC(=O)C1=C(CS(=O)(=O)c2ccccc2)NC(=O)NC1c1ccccc1 (stereo not drawn)	0	0	0	0	4.26	0	?	?
N#Cc1cccc(NC(=O)Nc2cccs2)c1	0	0	0	0	11	0	0	0
O=C(Nc1c(-c2ccccc2)c2cc(Br)ccc2[nH]c1=O)c1cccc(Cl)c1	-	-	0	-	-	-	-	-
CCc1c(C)sc(NC(=O)c2c(-c3ccccc3Cl)noc2C)c1C(N)=O	-	-	0	-	-	-	-	-
CN1CCC2(CC1)C1CN(C)CC=C1C(C#N)=C(N)C2(C#N)C#N (stereo not drawn)	0	0	0	0	34	-	215	160
COc1ccc(CNc2nc3c(c(=O)n(Cc4ccc(Br)cc4)c(=O)n3C)n2C)cc1	0	0	0	0	3.42	-2.71	0	0
Nc1c(C(=O)NCc2ccc3c(c2)OCO3)c2nc3ccccc3nc2n1CCCN1CCOCC1	0	0	0	0	-2.6	0	0	0
c1ccc(CN2CCN(c3nc(-c4ccccc4)nc(-n4ccnc4)n3)CC2)cc1	0	0	0	0	0	0	-	-
COC(=O)c1sc(N)c(C(=O)OC)c1COC(=O)C1CC(=O)N(Cc2ccco2)C1 (stereo not drawn)	0	0	0	0	0	0	-	-
COc1ccc(S(=O)(=O)N(C)CC(=O)N2CCCCCC2)cc1OC	0	0	0	0	0	0	-	-
COc1ccc(C2C(C#N)=C(N)OC3=C2C(=O)CCC3)cc1 (stereo not drawn)	-	-	0	-	-	-	-	-
Cc1nn(-c2ccccc2)c(C)c1C(=O)OC/C(O)=C(\C#N)c1nc2ccccc2[nH]1	0	0	0	0	2.89	0	-20.5	0
CC1CCCCC1NC(=O)CSc1nnc(CN2CCOCC2)n1C (stereo not drawn)	0	0	0	0	12.5	0	0	0
CC(=O)c1cccc(NC(=O)Nc2ccc3c(c2)N(C)C(=O)CS3)c1	0	0	0	0	3.2	-	0	?
SMILES	RORA act	SF1 activator	HePTP inh	M1 antagonist	M1 ag	D1 mod	M1 agonist conf	M4 ag counter
COC(=O)C1=CNC=C(C(=O)OC)C1c1ccc(C)cc1	-	-	0	-	-	-	-	-
CCc1nc2oc3ccccc3c(=O)c2c(=O)n1CCOC	0	0	0	0	0	0	-	-
CCCC(=O)Nc1cccc(-c2nc3ccccc3s2)c1	-	-	0	-	-	-	-	-
c1ccc2cc(Cn3cnc4ccccc43)ccc2c1	-	-	0	-	-	-	-	-
CCOC(=O)c1cc2c(=O)n3ccccc3nc2n(Cc2ccccc2)c1=N	0	0	0	0	0	0	-	-
Cn1nc(-c2ccc(OCC(=O)Nc3cccnc3)cc2)c2ccccc2c1=O	0	0	-	0	6.19	0	?	0
C/C(=N\OC/C(O)=C(\C#N)c1nc2ccccc2[nH]1)c1ccc(Br)cc1	-	-	0	-	-	-	-	-

High-throughput results as filed in PubChem BioAssay.
